Screening results as filed in PubChem BioAssay.
TbMetRS inhib: Trypanosoma brucei MetRS inhibition. AID 624268. inhibition, % at 11.9 µM. purified T. brucei MetRS, ATP depletion, Kinase-Glo luminescence. actives 0.4% (n = 360,000);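 active means inhibition above a per-plate cutoff of the control wells' mean inhibition plus 3 SD, cut at about 5.5% in these data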
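Dosing: 11.9 µM single point; system: parasite MetRS enzyme; technique: luminescence of leftover ATP; times: 15 min enzyme-compound preincubation, 2 h reaction, 10 min detection, 25 °C; replicates: each compound tested once; read-out basis: percent inhibition relative to median high and low control wells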
PvdQ acylase: blocks Pseudomonas aeruginosa PvdQ acylase activity | purified PvdQ acylase, fluorescence plate reader | inhibition, % at 10 µM | actives 0.063% (n = 340,000) | AID 488965; in the data active means inhibition above about 30%, passing the limit was not always enough
CAL PDZ FP-1: inhibitors of human CAL PDZ peptide binding; purified CAL PDZ, TMR-peptide fluorescence polarization, 1 h; Q9HD26; inhibition, % at 24.9 µM; actives 0.92% (n = 300,000);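 active means mean inhibition of at least 30% with at least half of replicates also reaching 30%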
Dyrk1A ADPGlo: inhibitors of rat Dyrk1A kinase | Q63470 | ADP-Glo luminescence, NFATc1 peptide | inhibition, % at 12.5 µM | actives 0.43% (n = 310,000) | AID 504441; in the data active means inhibition above about 50%
CAL PDZ FP-2: blocks peptide binding to human CAL PDZ domain. Q9HD26. purified CAL PDZ, TMR-peptide fluorescence polarization, 1 h. inhibition, % at 20 µM. actives 0.02% (n = 330,000). AID 504414;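 active means highest replicate inhibition of at least 40%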
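material = purified tagged CAL PDZ domain construct (CerCALP) | buffer or medium = sodium phosphate/NaCl buffer pH 7.4 with TCEP, IgG, Thesit | reagent = TMR-labelled reporter peptide T*-PRC34 bound in PDZ groove | incubation = 1 h room-temperature incubation prior to read | measured by = fluorescence polarization (mP) | evaluation = percent inhibition from loss of millipolarization | control set = unlabelled peptide and DMSO controls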
CDK5 inh: CDK5/p35 (human) kinase inhibition; actives 0.01% (n = 330,000); inhibition, % at 10 µM; Recombinant CDK5/p35, ADP-Glo luminescence, 60 min;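 active means highest replicate inhibition of at least 50% and at least 75% of replicates reaching 50%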
Target sequence (Q00535 whole entry, looked up): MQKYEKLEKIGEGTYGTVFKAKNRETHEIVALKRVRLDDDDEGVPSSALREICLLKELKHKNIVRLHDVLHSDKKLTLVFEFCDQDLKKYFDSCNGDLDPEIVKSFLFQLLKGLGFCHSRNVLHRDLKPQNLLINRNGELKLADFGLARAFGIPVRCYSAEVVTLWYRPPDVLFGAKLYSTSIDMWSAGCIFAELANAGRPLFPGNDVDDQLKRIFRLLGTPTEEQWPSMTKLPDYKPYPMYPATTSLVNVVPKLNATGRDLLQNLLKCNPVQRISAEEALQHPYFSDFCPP
Target sequence (Q15078 whole entry, looked up): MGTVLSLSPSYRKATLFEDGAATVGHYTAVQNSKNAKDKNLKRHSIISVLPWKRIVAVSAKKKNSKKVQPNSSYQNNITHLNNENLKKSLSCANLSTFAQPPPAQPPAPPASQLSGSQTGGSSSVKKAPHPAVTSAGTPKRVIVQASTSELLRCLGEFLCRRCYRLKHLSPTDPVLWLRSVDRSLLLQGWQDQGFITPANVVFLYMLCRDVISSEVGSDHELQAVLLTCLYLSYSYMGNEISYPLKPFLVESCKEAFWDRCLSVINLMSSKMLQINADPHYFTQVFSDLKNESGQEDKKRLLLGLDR
Numbers stand for hits; – = inactive; · = not tested or not shown; + = active, no number. An excerpt weighted towards active compounds, which were near 1.4% of everything screened.

SMILES | TbMetRS inhib | PvdQ acylase | CAL PDZ FP-1 | Dyrk1A ADPGlo | CAL PDZ FP-2 | CDK5 inh
Cc1cccc(/C=N/NC(=O)c2cc(C)nc3ccccc23)n1 | – | – | 150.8 | – | – | –
O=C(CCC(=O)Nc1ccc(Br)cc1)N/N=C/c1ccccc1O | – | – | + | – | – | –
CCN(CC)CCn1c(=S)[nH]c2ccc(Br)cc2c1=O | – | – | 87 | – | – | –
CC1(c2nnnn2Cc2ccccc2)CCC(=O)N1c1ccc(N2CCOCC2)cc1 (stereo unspecified) | – | · | · | · | · | ·
CC(C)Cc1nnc(NC(=O)c2cc3c(s2)CCC3)s1 | – | – | 45 | – | – | –
Cc1nn(C)c(=O)c(N)c1-c1cc(-c2ccc(Cl)c(Cl)c2)n[nH]1 | – | · | · | · | · | ·
COC(=O)C(CC(=O)c1ccc(C)cc1)n1nc(C)cc1C (stereo unspecified) | – | – | 129 | – | – | –
CC1CCc2nc(NC(=O)c3ccco3)sc2C1 (stereo unspecified) | – | – | – | – | – | –
CC1CN(C(=O)/C=C/c2ccc([N+](=O)[O-])s2)CC(C)O1 (stereo unspecified) | – | – | 40 | – | – | –
O=C(Nc1ccc(Cl)cc1)N1CCN(C(=O)C2CCCO2)CC1 (stereo unspecified) | – | – | – | – | – | –
Cc1ccc(/C=N/NC(=O)C[n+]2ccccc2)s1 | – | – | – | – | – | –
Oc1c(Cl)cc(Cl)cc1CNc1ccccn1 | – | – | – | – | – | –
O=C(NCc1cccc(Cl)c1)C1Cc2c(-c3ccccc3)ccnc2O1 (stereo unspecified) | – | · | · | · | · | ·
Cc1ccccc1NC(=S)Nc1cccc2cnccc12 | – | – | – | – | – | –
O=C(N/N=C/c1ccc(O)cc1)Nc1cccc2nsnc12 | – | – | 31.5 | · | – | –
C=CCOc1ccc(Br)cc1CNCCO | – | – | 98 | – | – | –
CCNC(=O)C1(C)CCCN(C(=O)c2ccc3c(c2)C(C)(C)CCC3(C)C)C1 (stereo unspecified) | – | · | · | · | · | ·
O=C(O)c1ccc(CNC(=O)c2ccccc2NC(=O)c2ccc([N+](=O)[O-])cc2)cc1 | – | – | 50 | – | · | –
Cc1ccc(S(=O)(=O)N2c3ccccc3OC(C(=O)OC(C)(C)C)(C(=O)OC(C)(C)C)C2CC(=O)c2ccccc2)cc1 (stereo unspecified) | – | · | · | · | · | ·
Cc1ccc(OCCn2cncn2)c([N+](=O)[O-])c1 | – | – | · | – | – | –
CCS(=O)(=O)Nc1cc(OC)c(OC)cc1Cc1nccc2cc(OC)c(OC)cc12 | – | – | 65.0 | – | – | –
CC(=O)c1ccc(OCc2cc(C(=O)N3CC4C[C@@H]5CC3C[C@H](C4)C5)no2)cc1 | – | – | 70 | – | – | –
O=C1Nc2ccccc2N=C(c2ccc3c(c2)OCO3)C1N(C(=O)c1ccc2ccccc2c1)C1CC1 (stereo unspecified) | – | · | · | · | · | ·
CC(=O)c1cc2cccc(OC3(C)CCN(Cc4ccc(-c5ccccn5)cc4)C3)c2o1 (stereo unspecified) | – | · | · | · | · | ·
CCc1nc2ccc(C(=O)Nc3cccc(NS(C)(=O)=O)c3)cn2c1N(C)C(=O)c1cccc(OC)c1 | – | · | · | · | · | ·
SMILES | TbMetRS inhib | PvdQ acylase | CAL PDZ FP-1 | Dyrk1A ADPGlo | CAL PDZ FP-2 | CDK5 inh
O=C1NC[C@H](CCCCN2C[C@H](Cc3ccccc3)N(CCc3ccc(O)cc3)C(=O)C2=O)N(CC2CCCCC2)C1=O | – | · | · | · | · | ·
COC(=O)[C@@]12C[C@@H](CC(=O)NCc3ccccc3)C(=O)N(Cc3ccccc3)C1=CCC(C)(C)C2 | – | · | · | · | · | ·
O=C(CN1CCN(C(=O)C2CCCO2)CC1)Nc1ccc(Cl)cc1 (stereo unspecified) | – | – | 33 | – | – | –
CC(=O)N1c2ccc(S(=O)(=O)N3CCCCC3)cc2CC1C(=O)NCc1ccccc1C (stereo unspecified) | – | – | 39 | – | – | –
N#C/C(=C\c1cc(Br)ccc1F)C(=O)NC1CC1 | – | – | – | – | – | –
COC(=O)c1cc(-c2ccc(OC)cc2)on1 | – | 95 | – | – | – | –
NC(c1csc(Nc2ccc(C(F)(F)F)cn2)n1)C1CCCCC1 (stereo unspecified) | – | · | · | · | · | ·
CCCC(=O)N1CCN(c2ccc(NC(=S)NC(=O)c3cccc(C)c3)cc2)CC1 | – | – | 75 | – | – | –
COC(=O)C(CC(=O)c1ccc(Br)cc1)n1nc(C)cc1C (stereo unspecified) | – | – | – | – | – | –
O=C1CSC(c2ccc([N+](=O)[O-])cc2)N1CCN1CCCCC1 (stereo unspecified) | – | – | 44 | – | – | –
O=Cc1ccc(Oc2cnccn2)cc1 | – | – | – | – | – | –
O=C(Nc1ccccc1C(=O)Nc1ccccn1)c1ccc([N+](=O)[O-])cc1 | – | – | 43 | · | – | –
COC(=O)[C@H](Cc1c[nH]c2ccccc12)NC(=O)NCc1ccc(OC)c(OC)c1 | – | – | – | – | – | –
CN(C)C1(CNC(=S)Nc2ccccc2C(F)(F)F)CCCCC1 | – | – | 61 | – | – | –
Cc1ccc2scc(CN3CCCC3)c2c1 | – | 38 | · | – | – | –
O=C(COC(=O)CNC(=O)c1ccccc1Cl)NC1CCCC1 | – | – | – | – | – | –
CC1CN(S(=O)(=O)c2ccc(CN3C(=O)c4cccnc4C3=O)s2)c2ccccc2O1 (stereo unspecified) | – | – | 52 | – | – | –
O=C(NCCc1ccccc1F)c1ccc2c(c1)OCCO2 | – | – | 47 | – | – | –
COc1ccc(S(=O)(=O)NCCc2ccccc2)cc1 | – | – | – | – | – | –
Cc1nn(C(C)C(=O)NCc2ccccc2Cl)c(=O)c2c1sc1ccccc12 (stereo unspecified) | – | – | 69.7 | – | – | –
COCCNC(=O)C1(C)CCCN(Cc2cn(C)c3ccccc23)C1 (stereo unspecified) | – | · | · | · | · | ·
CCC1CCC2(CC1)NC(=O)N(CC(=O)Nc1ccc(OC)c(Cl)c1)C2=O (stereo unspecified) | – | – | 81.3 | · | – | –
CC1(C)CC(=O)N(c2ccc(Cl)cc2Cl)C(=O)C1 | – | – | 61 | – | – | –
O=C1CC(c2ccc(S(=O)(=O)NCc3ccncc3)cc2)CN1 (stereo unspecified) | – | – | – | – | – | –
CCCOc1ncnc2c1[nH]c1ccccc12 | – | – | – | – | – | –
CC1CC(C)CN(CCCNS(=O)(=O)c2ccc3c(c2)CCN3C(=O)C2CC2)C1 (stereo unspecified) | – | – | 120 | – | – | –
COC(=O)c1ccccc1NC(=O)CSc1nncn1C | – | – | 54.7 | – | – | –
N#CC1=C(c2ccccc2)/C(=C/c2ccccc2)OC1=O | – | – | – | – | – | –
COc1ccccc1N(CC(=O)Nc1cc(S(=O)(=O)N(C)C)ccc1C)S(=O)(=O)c1cccs1 | – | – | 68 | – | – | –
Brc1cc2[nH]cnc2c2ccccc12 | – | – | – | – | – | –
